According to ChEMBL document CHEMBL3351639, “Fluorinated analogues of marsanidine, a highly α2-AR/imidazoline I1 binding site-selective hypotensive agent. Synthesis and biological activities” (Eur J Med Chem, 2014):

Tests used:
[1] = molecular target: T1, Alpha-2B adrenergic receptor (Homo sapiens, UniProt P18089); experiment: Displacement of [3H]RS-79948-197 from human alpha2B adrenoceptor expressed in CHO-K1 cells after 45 mins by liquid scintillation counting; assay type: cell-based
T1 sequence (P18089 whole entry): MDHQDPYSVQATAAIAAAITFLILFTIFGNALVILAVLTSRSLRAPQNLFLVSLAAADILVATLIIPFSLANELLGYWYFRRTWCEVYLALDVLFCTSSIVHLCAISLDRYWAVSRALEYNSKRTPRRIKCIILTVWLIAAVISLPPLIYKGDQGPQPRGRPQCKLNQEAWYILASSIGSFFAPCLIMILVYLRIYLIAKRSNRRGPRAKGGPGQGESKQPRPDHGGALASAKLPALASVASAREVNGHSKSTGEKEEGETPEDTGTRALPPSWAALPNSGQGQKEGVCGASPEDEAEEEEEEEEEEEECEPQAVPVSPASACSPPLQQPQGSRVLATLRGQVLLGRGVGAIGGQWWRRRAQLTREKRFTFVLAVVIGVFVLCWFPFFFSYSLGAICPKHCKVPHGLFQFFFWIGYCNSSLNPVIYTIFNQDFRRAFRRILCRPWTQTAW
How it was run: (§1)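 Membranes from CHO-K1 cells stably expressing each human α2-AR subtype (6–10 µg protein). Used 0.2 nM [3H]RS-79948-197 and 8 serial dilutions of competitor in 50 mM potassium phosphate, pH 7.4. Non-specific binding defined with 100 µM oxymetazoline. Filtration, then scintillation counting. Run in duplicate, at least 3 repeats. One-site nonlinear fit; IC50 converted to Ki by Cheng-Prusoff.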

[2] = molecular target: T2, Alpha-2C adrenergic receptor (Homo sapiens, UniProt P18825); experiment: Displacement of [3H]RS-79948-197 from human alpha2C adrenoceptor expressed in CHO-K1 cells after 45 mins by liquid scintillation counting; assay type: cell-based; how it was run: as §1
T2 sequence (P18825 whole entry): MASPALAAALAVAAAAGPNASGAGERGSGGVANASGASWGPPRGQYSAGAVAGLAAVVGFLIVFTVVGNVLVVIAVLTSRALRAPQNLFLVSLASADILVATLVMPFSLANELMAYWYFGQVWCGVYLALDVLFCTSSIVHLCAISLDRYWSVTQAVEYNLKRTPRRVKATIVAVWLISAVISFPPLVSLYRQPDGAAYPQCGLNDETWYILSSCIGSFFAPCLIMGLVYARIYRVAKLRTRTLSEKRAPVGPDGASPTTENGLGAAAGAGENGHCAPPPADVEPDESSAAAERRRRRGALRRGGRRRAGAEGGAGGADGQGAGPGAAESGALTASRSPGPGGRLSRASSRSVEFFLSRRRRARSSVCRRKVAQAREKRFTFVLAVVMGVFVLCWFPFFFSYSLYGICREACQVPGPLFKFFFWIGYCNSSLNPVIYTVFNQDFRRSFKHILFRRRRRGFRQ

| Compound | Ki [1] [µM] | Ki [2] [µM] |
| --- | --- | --- |
| Fc1cccc2cnn(N=C3NCCN3)c12 | 0.158 | 1.2 |
| Fc1ccc2cnn(N=C3NCCN3)c2c1 | 0.072 | 0.6 |
